# UCH37 DUB inh: blocks the human deubiquitinase UCH37 | purified proteasome/UCH37, Ub-AMC cleavage fluorescence | hit rate 0.33% among 330,000 | Q9Y5K5 | inhibition, % (no concentration beside the values);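 active means mean inhibition over replicate wells above about 20%, limit read from the data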
#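 Material: Human UCH37 enzyme supplied as purified proteasome complex | Schedule: 30 min compound-proteasome preincubation then 25 min substrate reaction, room temperature | Detection: AMC fluorescence from Ub-AMC cleavage, excitation 355 nm, emission 460 nm | Benchmarks: Wells without proteasome as full block, compound-free enzyme plus substrate as uninhibited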
# MEKK2wt PB1 HTS: raises or lowers MEK5 binding to wildtype human MEKK2 PB1 domain; hit rate 1.1% among 290,000; Q9Y2U5; binding response (% of control), % at 10 µM; bead flow cytometry, Alexa488-MEK5 binding to MEKK2 WT; actives lie on both sides; AID 1531; in the data active means binding response below about 67% or above about 130%
# MEKK3 PB1 HTS: raises or lowers MEK5 binding to the human MEKK3 PB1 domain | binding response (% of control), % at 10 µM | bead-based flow cytometry, Alexa488-MEK5 binding to MEKK3; actives lie on both sides; 0 = blocked by unlabeled MEK5, 100 = vehicle | AID 1529 | Q99759 | hit rate 1.4% among 290,000;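 active means binding response more than 3 SD above or below the average of its plate-row segment, actives on both sides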;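 further: Alexa488 bead fluorescence after subtracting the streptavidin-only scavenger bead signal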
# Target sequence (Q99759 whole entry, looked up, the tested form may be a part): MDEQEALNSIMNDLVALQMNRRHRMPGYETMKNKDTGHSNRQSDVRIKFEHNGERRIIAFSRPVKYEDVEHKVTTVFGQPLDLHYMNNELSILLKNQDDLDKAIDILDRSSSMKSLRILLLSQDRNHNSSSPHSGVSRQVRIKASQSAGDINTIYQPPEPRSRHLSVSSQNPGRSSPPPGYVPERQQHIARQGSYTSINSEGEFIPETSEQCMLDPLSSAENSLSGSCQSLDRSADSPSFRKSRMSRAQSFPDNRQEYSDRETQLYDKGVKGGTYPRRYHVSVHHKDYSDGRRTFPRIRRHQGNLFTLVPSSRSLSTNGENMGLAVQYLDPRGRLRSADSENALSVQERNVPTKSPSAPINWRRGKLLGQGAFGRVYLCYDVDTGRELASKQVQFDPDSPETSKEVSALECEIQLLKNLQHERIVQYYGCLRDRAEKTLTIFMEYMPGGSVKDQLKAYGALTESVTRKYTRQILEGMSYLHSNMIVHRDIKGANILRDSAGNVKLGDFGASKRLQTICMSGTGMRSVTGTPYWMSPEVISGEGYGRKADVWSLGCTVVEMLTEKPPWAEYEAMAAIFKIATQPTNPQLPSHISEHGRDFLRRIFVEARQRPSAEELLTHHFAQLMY
# MEKK2 mut-MEK5: signal of MEK5 binding to mutant human MEKK2 PB1 domain; percent response, % at 10 µM; bead flow cytometry, Alexa488-MEK5 binding to MEKK2 mutant; AID 1530; hit rate 0.35% among 290,000; in the data active means percent response above about 24%, passing the limit was not always enough
# Rce1 inh: blocks yeast Ras-converting enzyme; Q03530; yeast membranes, quenched prenylated peptide cleavage fluorescence; calls only; hit rate 0.27% among 290,000; AID 2563;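 active means fall in fluorescence gain of 50% or more versus controls, with final raw signal at or below 3038400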
# T cell HTS: T cell immune modulation candidate | 2C CD8+ T cell-vesicle binding, flow cytometry; active compounds read low | hit rate 0.068% among 330,000 | AID 2052 | response (vesicle binding), % at 7 µM;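 active means response, share of CD8 T cells binding vesicles, and their 90th percentile fluorescence all below set limits, cut at about 80% in these data, passing the limit was not always enough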;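 further: values below 100% mean blocked vesicle binding to the CD8+ T cells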
#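 material = purified 2C TCR transgenic mouse naive CD8+ T cells | controls = Unloaded micro-vesicles (low), QL9 vesicles with 0.7% DMSO (high) | detection = cytometric PE anti-B7-1 and Alexa647 anti-CD8 signals after 1% paraformaldehyde fixation | incubation = binding step 1.5 h, 37 °C, antibody labelling 20 min, ice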
# UCH37 reconfirm: UCH37 Ub-AMC cleavage inhibition, confirmed. inhibition, % at 20 µM. hit rate 27% among 480. shares compounds with UCH37 DUB inh. Proteasome-bound UCH37, Ub-AMC cleavage fluorescence;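 active means average inhibition over replicates above about 50%, so the earlier screening hit is confirmed, limit read from the data; inactive means the rest, counted as false positives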;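 further: based on cleavage rate fitted by regression over a 30 min kinetic read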
# Numbers stand for hits; i = inactive; nt = not tested or not shown. Only some compounds are listed: those with a hit (about 2.5% of all), similar ones and a draw of the others.
SMILES,UCH37 DUB inh,MEKK2wt PB1 HTS,MEKK3 PB1 HTS,MEKK2 mut-MEK5,Rce1 inh,T cell HTS,UCH37 reconfirm
O=C(OCc1nnc(-c2ccccc2)o1)c1ccc([N+](=O)[O-])s1,80,nt,nt,nt,nt,i,i
CCNC(=S)N1CCn2cccc2C1c1ccc(F)cc1 (stereo not given),i,i,i,i,i,i,nt
COc1ccc(-c2nn(-c3ccccc3)cc2C=NNc2ccc(S(N)(=O)=O)cc2[N+](=O)[O-])cc1OC,i,nt,nt,nt,nt,nt,nt
C=CCNS(=O)(=O)c1sccc1C=NO,i,nt,nt,nt,nt,nt,nt
Cc1cc(C)c(S(=O)(=O)/N=C2/C=C(Sc3ncn[nH]3)C(=O)c3ccccc32)cc1C,nt,i,i,i,nt,i,nt
CCOc1cc(C=NNC(=O)c2ccc(C)nc2)cc([N+](=O)[O-])c1O,27.0,nt,nt,nt,nt,nt,i
Cc1ccc(-n2c(SCC(=O)NN=Cc3ccccc3C(=O)O)nnc2-c2ccc(Cl)cc2)cc1,i,nt,nt,nt,nt,nt,nt
O=C(NC1CCN(Cc2ccccc2)CC1)C1CCCN(c2nnc(-n3cccc3)s2)C1 (stereo not given),i,i,i,i,i,i,nt
O=c1cc(-c2ccc(O)cc2)oc2c(O)c(O)c(O)c(O)c12,69,i,i,i,nt,i,i
C[C@H]1COC2=C1C(=O)C(=O)c1c2ccc2c1CCCC2(C)C,41.2,i,i,i,i,i,74.5
CC1(c2ccccc2Cl)NC(=O)N(CC(=O)NCCC2=CCCCC2)C1=O (stereo not given),34,i,i,i,i,i,56
O=S(=O)(NCCC1=CCCCC1)c1cccc(S(=O)(=O)N2CCOCC2)c1,58.0,i,i,i,i,i,59.5
Cn1c(SC(C(=O)Nc2ccc(F)cc2)c2ccccc2)nc2ccccc21 (stereo not given),45,i,i,i,i,i,i
O=C(Nc1ccccc1C(=O)NN=Cc1ccc(O)cc1)c1ccccc1,i,nt,nt,nt,nt,nt,nt
CNC(=S)NN=Cc1cn(Cc2ccc(F)cc2)c2ccccc12,i,nt,nt,nt,nt,nt,nt
Cc1ccc(CNC(=O)NC23CC4CC(CC(C4)C2)C3)cc1,i,i,i,i,i,i,nt
O=[N+]([O-])c1cccc(NN=Cc2ccc(N3CCOCC3)cc2)c1,i,nt,nt,nt,nt,nt,nt
O=C1/C(=C/c2cccc(Br)c2)SC(=S)N1N=Cc1cc([N+](=O)[O-])ccc1O,i,nt,nt,nt,nt,nt,nt
O=C1C2C3CCCC3=C3CCCC3C2C(=O)N1c1ccc(F)cc1 (stereo not given),31.8,i,i,i,nt,i,53.2
COc1ccccc1C1/C(=C(\O)c2ccc3c(c2)OCCO3)C(=O)C(=O)N1CCCn1ccnc1 (stereo not given),42,i,i,i,i,i,i
COc1ccc(NC(=O)/C=C/c2c(Cl)nc3ccccn23)cc1,36.7,i,i,i,i,i,i
CCC(=O)N(C1=C(NC)C(=O)c2ccccc2C1=O)C(C)C,33.1,i,i,i,i,i,i
CC(C)=CCCC(C)NC(=O)NC1CCCCC1 (stereo not given),20.6,i,i,i,i,i,67.4
N#CCC(=O)NN=Cc1ccc(OCc2ccccc2)cc1,i,nt,nt,nt,nt,nt,nt
CON=CCC(=O)Nc1ccc(Cl)cc1Cl,i,nt,nt,nt,nt,nt,nt
SMILES,UCH37 DUB inh,MEKK2wt PB1 HTS,MEKK3 PB1 HTS,MEKK2 mut-MEK5,Rce1 inh,T cell HTS,UCH37 reconfirm
NC1=CC(=O)C(=O)c2ccccc21,44,nt,nt,nt,nt,nt,58
CC(=O)Nc1nc(SCC(=O)NCc2ccc(F)cc2)[nH]c(=O)c1NC(=O)c1cccs1,42.9,i,i,i,i,i,i
CCOC(=O)c1sc(NN=Cc2ccccc2)nc1C,i,nt,nt,nt,nt,nt,nt
Cc1cc2ccccc2c(=O)n1CC(=O)NCCC1=CCCCC1,55,i,i,i,i,i,67
O=[N+]([O-])c1cc(C=NN2CCN(c3ccccc3)CC2)ccc1Cl,i,nt,nt,nt,nt,nt,nt
COc1cccc(NC2=C(Cl)C(=O)OC2OC(=O)c2ccco2)c1 (stereo not given),37.3,i,i,i,i,i,i
CC1=CC(C)(C)N(C(=O)c2ccccc2)c2ccccc21,i,i,i,i,i,i,nt
O=C(COC(=O)c1ccc([N+](=O)[O-])s1)NCc1ccccc1,38.9,i,i,i,i,i,i
Nc1ccc(O)c2c1C(=O)c1ccccc1C2=O,nt,i,i,i,i,i,nt

# Assay outcomes deposited in PubChem by several laboratories.
